Source: ChEMBL document CHEMBL4689842, “EUbOPEN Chemogenomics Library wave 1” (2021)
Several values for one entry are separate records, joined by “and”; a condition that tells them apart may be missing. Identical values can stand only once.

Test system: U2OS
Test: Multiplex assay against U2OS
Format: toxicity, cell-based
Conditions: human, 10 µM, compound concentration 10 uM
How it was run: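 Hoechst33342, BioTracker Green Microtubule Cytoskeleton Dye, MitoTracker Red and Annexin V Alexa Fluor 680 were added to live cells at seeding, and imaging on a CQ1 microscope at 37°C and 5% CO2 followed compound addition. Gating by CellPathfinder machine learning separated cells into Hoechst high-intensity objects or normal cells, then normal cells into healthy, pyknosed or fragmented nuclei, then pyknosed cells into mitotic or apoptotic. Per cents of healthy-nucleus cells are reported for the tubulin, mitochondrial-mass and membrane-permeability phenotypes.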

CCOCCn1cc(C(=O)Nc2ccc(-n3nc(-c4cccnc4)cc3C(F)(F)F)cn2)ccc1=O [BI 1935]
Population Apoptotic (%) (12 h, replicate 1): 22% and 50% and 42%
Population Healthy Nuclei (%) (12 h, replicate 1): 82% and 63% and 91%
Population Hoechst High Intensity Objects (%) (12 h, replicate 1): 4% and 8% and 3%
Population Mitotic Cells (%) (12 h, replicate 1): 77% and 50% and 57%
Population Normal (%) (12 h, replicate 1): 95% and 91% and 96%
Total Cell Count (12 h, replicate 1): 162 and 131 and 216
Population Apoptotic (%) (12 h, replicate 2): 28% and 47% and 16%
Population Fragmented Nuclei (%) (12 h, replicate 2): 5% and 8% and 12%
Population Healthy Nuclei (%) (12 h, replicate 2): 77% and 65%
Population Hoechst High Intensity Objects (%) (12 h, replicate 2): 10% and 7% and 9%
Population Mitochondria Different-Phenotype (%) (12 h, replicate 2): 22% and 47% and 19%
Population Mitotic Cells (%) (12 h, replicate 2): 71% and 52% and 83%
Population Normal (%) (12 h, replicate 2): 89% and 92% and 90%
Total Cell Count (12 h, replicate 2): 89 and 79 and 129
Population Apoptotic (%) (24 h, replicate 1): 42% and 33% and 27%
Population Healthy Nuclei (%) (24 h, replicate 1): 62% and 86% and 91%
Population Hoechst High Intensity Objects (%) (24 h, replicate 1): 6% and 3%
Population Mitochondria Different-Phenotype (%) (24 h, replicate 1): 51% and 17% and 20%
Population Mitotic Cells (%) (24 h, replicate 1): 57% and 66% and 72%
Population Normal (%) (24 h, replicate 1): 93% and 96%
Total Cell Count (24 h, replicate 1): 147 and 211 and 291
Population Apoptotic (%) (24 h, replicate 2): 46% and 40% and 66%
Population Fragmented Nuclei (%) (24 h, replicate 2): 3% and 9%
Population Healthy Nuclei (%) (24 h, replicate 2): 82% and 66%
Population Hoechst High Intensity Objects (%) (24 h, replicate 2): 7% and 8%
Population Mitochondria Different-Phenotype (%) (24 h, replicate 2): 27% and 50%
Population Mitotic Cells (%) (24 h, replicate 2): 53% and 60% and 33%
Population Normal (%) (24 h, replicate 2): 92% and 91%
Population Tubulin-Different-Phenotype (%) (24 h, replicate 2): 27% and 44% and 22%
Total Cell Count (24 h, replicate 2): 101 and 92 and 149
Population Apoptotic (%) (48 h, replicate 1): 51%
Population Fragmented Nuclei (%) (48 h, replicate 1): 16%
Population Healthy Nuclei (%) (48 h, replicate 1): 64%
Population Hoechst High Intensity Objects (%) (48 h, replicate 1): 10%
Population Membrane Permeable-Phenotype (%) (48 h, replicate 1): 15%
Population Mitochondria Different-Phenotype (%) (48 h, replicate 1): 26%
Population Mitotic Cells (%) (48 h, replicate 1): 48%
Population Normal (%) (48 h, replicate 1): 89%
Population Pyknosed Nuclei (%) (48 h, replicate 1): 19%
Population Tubulin-Different-Phenotype (%) (48 h, replicate 1): 51%
Total Cell Count (48 h, replicate 1): 178
Population Apoptotic (%) (48 h, replicate 2): 52%
Population Fragmented Nuclei (%) (48 h, replicate 2): 7%
Population Healthy Nuclei (%) (48 h, replicate 2): 73%
Population Hoechst High Intensity Objects (%) (48 h, replicate 2): 4%
Population Membrane Permeable-Phenotype (%) (48 h, replicate 2): 17%
Population Mitochondria Different-Phenotype (%) (48 h, replicate 2): 30%
Population Mitotic Cells (%) (48 h, replicate 2): 47%
Population Normal (%) (48 h, replicate 2): 95%
Population Tubulin-Different-Phenotype (%) (48 h, replicate 2): 40%
Total Cell Count (48 h, replicate 2): 114
